Experimental data taken from ChEMBL document CHEMBL4038278, “Structural modifications of diarylpyrimidines (DAPYs) as HIV-1 NNRTIs: Synthesis, anti-HIV activities and SAR” (Bioorg Med Chem, 2017).

Experiments:
[1] = test system: Human immunodeficiency virus 2; experiment: Antiviral activity against HIV-2 ROD infected in human MT4 cells assessed as protection against virus induced cytopathic effect measured at 5 days post infection by MTT assay; type: functional, cell-based; conditions: Human immunodeficiency virus 2, ISOLATE ROD, MT4, 120 h
In short: (§1)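 MT-4 cells spun down (5 min, 220 g), resuspended at 6 x 10^5 cells/mL and infected with 100-300 CCID50 virus. Serial 5-fold compound dilutions added at infection, triplicate wells. After 5 days, viability read by MTT reduction at 540 and 690 nm using the median of three wells. […] Mean of at least three independent experiments.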

[2] = Inhibition of HIV-1 3B wild type reverse transcriptase infected in human MT4 cells assessed as protection against virus-induced cytopathic effect measured at 5 days post infection by MTT assay; type: cell-based; conditions: Human immunodeficiency virus 1, 3B, MT4, 120 h; in short: as §1
[3] = Selectivity index, ratio of CC50 for human MT4 cells to EC50 for HIV-1 3B wild type reverse transcriptase infected in human MT4 cells; type: toxicity, cell-based; conditions: read-out: Ratio CC50/EC50
In short: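 SI calculated as CC50 in mock-infected MT-4 cells divided by EC50 against HIV-1 IIIB. Both values come from the same 5-day MTT run, with infected and mock-infected triplicate series tested in parallel.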

[4] = Cytotoxicity against human MT4 cells assessed as reduction in cell viability after 5 days by MTT assay; type: cell-based
In short: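 Mock-infected exponentially growing MT-4 cells (6 x 10^5 cells/mL) given serial 5-fold compound dilutions in triplicate wells in parallel with the infected series. Viability measured by MTT after 5 days, absorbance at 540/690 nm, median of three wells. […] Mean of at least three independent experiments.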

Compound	EC50 [1]	EC50 [2]	selectivity ratio [3]	CC50 at 120 h [4]
N#Cc1ccc(Nc2nccc(OCc3ccccc3)n2)cc1	> 13 µM	0.022 µM	591	13 µM
N#Cc1ccc(Nc2nccc(OCc3ccc4ccccc4c3)n2)cc1	> 212 µM	0.17 µM	1250	212 µM
CN(C)c1ccnc(Nc2ccc(C#N)cc2)n1	> 34 µM	> 34 µM	< 1	34 µM
N#Cc1ccc(Nc2nccc(OCc3cccc(Br)c3)n2)cc1	> 221 µM	0.048 µM	4600	221 µM
N#Cc1ccc(Nc2nccc(OCc3cccc(F)c3)n2)cc1	> 105 µM	0.014 µM	7500	105 µM
COc1ccccc1COc1ccnc(Nc2ccc(C#N)cc2)n1	> 8.9 µM	0.027 µM	356	8.9 µM
N#Cc1ccc(Nc2nccc(OCc3cccc(C#N)c3)n2)cc1	> 4.1 µM	0.18 µM	23	4.1 µM
N#Cc1ccc(Nc2nccc(OCc3ccccc3C#N)n2)cc1	> 113 µM	0.014 µM	8070	113 µM
N#Cc1ccc(Nc2nccc(OCc3ccccc3C(F)(F)F)n2)cc1	> 173 µM	1.7 µM	102	173 µM
N#Cc1ccc(Nc2nccc(OCc3ccccc3F)n2)cc1	> 151 µM	0.0058 µM	26000	151 µM
Cc1cc(C)nc(Sc2ccnc(Nc3ccc(C#N)cc3)n2)n1	> 224 µM	27 µM	8	224 µM
N#Cc1ccc(Nc2nccc(OCc3cccc(C(F)(F)F)c3)n2)cc1	> 118 µM	0.61 µM	193	118 µM
N#Cc1ccc(Nc2nccc(OCc3cccc(Cl)c3)n2)cc1	> 153 µM	0.049 µM	3120	153 µM
Cc1cccc(COc2ccnc(Nc3ccc(C#N)cc3)n2)c1	> 30 µM	0.0088 µM	3410	30 µM
N#Cc1ccc(Nc2nccc(OCc3cc(F)ccc3Br)n2)cc1	> 190 µM	0.039 µM	4870	190 µM
N#Cc1ccc(Nc2nccc(OCc3ccccc3Br)n2)cc1	> 130 µM	0.036 µM	3610	130 µM
N#Cc1ccc(Nc2nccc(OCc3ccc(F)cc3)n2)cc1	> 81 µM	0.92 µM	88	81 µM
